The record followed here is ChEMBL document CHEMBL1165941, “Design and synthesis of 2,4-disubstituted polyhydroquinolines as prospective antihyperglycemic and lipid modulating agents” (Bioorg Med Chem, 2010).

For assay [1], the target named is T1, Glucose-6-phosphatase catalytic subunit 1 (Homo sapiens) (UniProt P35575).
T1 sequence (whole entry): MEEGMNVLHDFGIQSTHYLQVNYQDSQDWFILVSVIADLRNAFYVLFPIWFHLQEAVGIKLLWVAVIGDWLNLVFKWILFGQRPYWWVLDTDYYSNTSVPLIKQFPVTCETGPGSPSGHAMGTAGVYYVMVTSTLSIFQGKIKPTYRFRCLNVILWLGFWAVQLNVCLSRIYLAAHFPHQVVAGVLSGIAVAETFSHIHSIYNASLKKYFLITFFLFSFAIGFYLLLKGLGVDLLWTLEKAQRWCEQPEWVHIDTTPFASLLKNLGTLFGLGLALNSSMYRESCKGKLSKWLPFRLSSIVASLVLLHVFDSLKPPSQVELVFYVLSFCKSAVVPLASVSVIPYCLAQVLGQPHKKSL
Put plainly: Inhibition of glucose-6-phosphatase assessed as inositol phosphate release at 100 uM after 30 mins. To be noted: in the assay text read “inorganic phosphate” for “inositol phosphate”. The method in brief:
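Glucose-6-phosphatase was assayed in 0.3 M citrate pH 6.0 with 28 mM EDTA, 14 mM NaF, 200 mM glucose-6-phosphate and enzyme protein. After 30 min at 37 °C the reaction was stopped with 10% TCA. Activity was expressed as µmol Pi released per min per mg protein.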

Assay [2] can be described thus: Inhibition of glycogen phosphorylase assessed as […] phosphate release at 100 uM after 30 mins. The method in brief:
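Glycogen phosphorylase was incubated with glycogen, glucose-1-phosphate, NaF and 5′-AMP for 30 min at 37 °C. The reaction was stopped with 10% TCA and 0.1 M sodium acetate. Samples were held overnight at 4 °C, then released Pi was measured.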

In assay [3] the target is Dipeptidyl peptidase 4 (Homo sapiens) (UniProt P27487). The assay can be described thus: Inhibition of DPP4 at 100 uM after 15 mins by spectrofluorimeter. Put shortly: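 DPP-IV activity was measured at 37 °C as Gly-Pro-AMC (30 µM) cleavage in Tris–HCl pH 7.4 with test compound. Fluorescence was read at excitation 355 nm and emission 460 nm. The initial rate was taken over the first 15 min.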
Dipeptidyl peptidase 4 (Homo sapiens), sequence (P27487 whole entry, looked up): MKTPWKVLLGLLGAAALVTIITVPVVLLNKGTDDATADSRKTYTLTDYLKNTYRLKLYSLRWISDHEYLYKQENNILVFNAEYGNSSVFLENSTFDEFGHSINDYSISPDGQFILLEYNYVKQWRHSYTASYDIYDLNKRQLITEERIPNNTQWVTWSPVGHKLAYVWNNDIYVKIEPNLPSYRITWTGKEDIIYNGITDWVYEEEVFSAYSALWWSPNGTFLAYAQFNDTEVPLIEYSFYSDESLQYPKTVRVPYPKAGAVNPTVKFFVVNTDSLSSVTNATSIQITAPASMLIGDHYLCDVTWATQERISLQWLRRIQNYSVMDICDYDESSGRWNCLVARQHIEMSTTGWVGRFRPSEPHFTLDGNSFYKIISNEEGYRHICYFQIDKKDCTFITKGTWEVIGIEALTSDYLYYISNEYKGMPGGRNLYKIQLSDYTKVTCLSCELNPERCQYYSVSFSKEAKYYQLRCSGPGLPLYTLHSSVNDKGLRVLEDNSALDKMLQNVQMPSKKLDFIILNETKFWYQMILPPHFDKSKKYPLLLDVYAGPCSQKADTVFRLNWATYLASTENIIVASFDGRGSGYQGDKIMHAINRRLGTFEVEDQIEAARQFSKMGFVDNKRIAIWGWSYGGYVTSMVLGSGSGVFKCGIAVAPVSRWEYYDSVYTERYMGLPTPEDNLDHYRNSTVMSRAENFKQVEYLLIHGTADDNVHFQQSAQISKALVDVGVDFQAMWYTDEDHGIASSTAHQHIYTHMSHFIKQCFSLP

Assay [4] concerns Rattus norvegicus. Put plainly: Antihyperglycemic activity in Charles Foster-Wistar albino rat sucrose loaded model assessed as decrease of blood glucose level at 100 mg/kg, po administered 30 mins before glucose challenge measured up to 120 mins by glucometer. The assay is classed as functional. Details: scale not given: the % may be the effect or the level left. The note with it: in the assay text read “Sprague-Dawley” for “Charles Foster-Wistar”. The method in brief: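 Sprague–Dawley male rats with blood glucose 60–80 mg/dl, 5–6 per group, received 100 mg/kg orally as a suspension in 1.0% gum acacia; controls received vehicle. Sucrose 10.0 g/kg was given orally 30 min later. Glucose was read by glucometer at 30, 60, 90 and 120 min. Food was withheld. Percent activity came from AUC versus control.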

Assay [5] in a line: Inhibition of alpha-glucosidase at 100 uM after 3 mins. Put shortly:
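α-Glucosidase (0.1 mg/mL, purified) was assayed in 67 mM sodium phosphate pH 6.8 with 1.0 mg/mL glutathione. The reaction was started with 3.0 mg/mL pNPG and followed at 405 nm every 30 s for 3 min.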

Assay [6] concerns the target T2, Tyrosine-protein phosphatase non-receptor type 1 (Homo sapiens) (UniProt P18031).
T2 sequence (whole entry): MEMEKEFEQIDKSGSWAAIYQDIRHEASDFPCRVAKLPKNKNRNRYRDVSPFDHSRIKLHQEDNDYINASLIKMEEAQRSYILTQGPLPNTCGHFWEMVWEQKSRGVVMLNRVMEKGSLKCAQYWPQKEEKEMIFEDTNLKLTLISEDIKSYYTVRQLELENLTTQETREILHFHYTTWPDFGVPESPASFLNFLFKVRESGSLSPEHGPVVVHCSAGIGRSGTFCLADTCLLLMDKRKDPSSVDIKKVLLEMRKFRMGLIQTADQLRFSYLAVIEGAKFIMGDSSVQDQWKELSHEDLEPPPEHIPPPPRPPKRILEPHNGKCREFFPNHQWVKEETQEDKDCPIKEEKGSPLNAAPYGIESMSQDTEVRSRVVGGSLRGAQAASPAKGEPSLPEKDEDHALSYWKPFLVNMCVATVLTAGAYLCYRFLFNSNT
The assay can be described thus: Inhibition of PTP1B assessed as p-nitrophenolate ion production at 100 uM pretreated for 10 mins measured after 30 mins. Put shortly: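 PTP1B was preincubated 10 min with compound, with and without 0.01% Triton X-100. Substrate was 10 mM pNPP in 50 mM HEPES pH 7.0 with 1 mM DTT and 2 mM EDTA. After 30 min at 37 °C the reaction was stopped with 0.1 N NaOH and A410 was read. Product was calculated with ε 1.78×10⁴ M⁻¹cm⁻¹. Sodium orthovanadate served as standard. IC50 came from dose–response curves.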

Assay [7] deals with Rattus norvegicus. Put plainly: Antihyperglycemic activity in Sprague-Dawley albino rat streptozotocin-induced beta-cell damaged diabetic model assessed as decrease of blood glucose level at 100 mg/kg, po administered 30 mins before glucose challenge measured after 24 hrs by glucometer. The assay is classed as functional. Details: scale not given: the % may be the effect or the level left. The method in brief:
(§1)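 Rats were made diabetic with streptozotocin 60 mg/kg ip in 100 mM citrate pH 4.5 after an overnight fast. Animals with glucose 144–270 mg/dl at 48 h were used, 5–6 per group. Compounds were given 100 mg/kg orally in 1.0% gum acacia. Sucrose 2.5 g/kg followed 30 min later. Glucose was read by glucostrips up to 300 min and at 24 h. Non-responders were excluded. Percent activity came from AUC versus control.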

In assay [8] the test system is Rattus norvegicus. Put plainly: Antihyperglycemic activity in Sprague-Dawley albino rat streptozotocin-induced beta-cell damaged diabetic model assessed as decrease of blood glucose level at 100 mg/kg, po administered 30 mins before glucose challenge measured after 5 hrs by glucometer. The assay is classed as functional. Details: scale not given: the % may be the effect or the level left. Put shortly:
as §1

Calls of active or inactive are those of the source. The rule behind the calls is not given here.

By inhibition is commonly meant how much of the control response was suppressed. Take `COc1ccc(C2C=C(c3ccccc3)NC3=C2C(=O)CCC3)cc1` (stereo not given): the inhibition in assay [1] was 17.3%; in assay [2] it was 13.8%; in assay [5], 7.3%; in assay [6] it was 56.8%. Also, the inhibition result in assay [3] was “inactive”. In addition, the results for the Activity with Rattus norvegicus [4], in the assay with Rattus norvegicus [7] and in the assay on Rattus norvegicus [8] were 29.6%, 19.4% and 17.5%, respectively.
Regarding `CCOC(=O)C1=CC(c2ccccc2)C2=C(CC(C)(C)CC2=O)N1` (stereo not given), the inhibition result in assay [1], in assay [3] and in assay [5] was “inactive” in each case. For the same compound, the values for the inhibition in assay [2] and in assay [6] were 49.5% and 43.3%, respectively. Also, the values for the Activity with Rattus norvegicus [4], in the assay with Rattus norvegicus [7] and in the assay with Rattus norvegicus [8] were 16.6%, 11.3% and 7.1%, respectively.
Regarding `COc1ccc(Cl)cc1C(=O)NCCc1ccc(S(=O)(=O)NC(=O)NC2CCCCC2)cc1` [GLYBURIDE], the figures for the Activity with Rattus norvegicus [4], in the assay with Rattus norvegicus [7] and with Rattus norvegicus [8] were 32.5%, 28.4% and 25.6%, respectively.
In the case of `CCOC(=O)C1(O)CC(c2ccc(OC)cc2)C2=C(CC(C)(C)CC2=O)O1` (stereo not given), the inhibition result in assay [1], in assay [2], in assay [3] and in assay [5] was “inactive” in each case. The outcome in the assay with Rattus norvegicus [4] (Sprague-Dawley albino) was inactive. Also, in assay [6], the inhibition stood at 13.6%.
Turning to `CCOC(=O)C1=CC(c2ccc(OC)cc2)C2=C(CC(C)(C)CC2=O)N1` (stereo not given), the inhibition in assay [1] was 23.8%; in assay [2], 40.4%; in assay [3], 16.5%; in assay [6] it was 66.7%. Moreover, in the assay on Rattus norvegicus [4], the Activity was 12.9%. Besides, the inhibition entry in assay [5] was “inactive”.
For the compound `CC1(C)CC(=O)c2c(-c3ccc(Cl)cc3)cc(-c3ccccc3)nc2C1`, the inhibition in assay [1] is 11.3%; in assay [2] it was 13.8%; in assay [3], 29.4%; in assay [6], 18.6%. Moreover, the outcome with Rattus norvegicus [4] (Sprague-Dawley albino) was inactive. In assay [5], the inhibition result is “inactive”.
In the case of `CC1(C)CC(=O)C2=C(C1)NC(c1ccccc1)=CC2c1c[nH]c2ccccc12` (stereo not given), the results for the inhibition in assay [1], in assay [2] and in assay [6] were 26.7%, 39.7% and 54.5%, respectively. Besides, the inhibition result in assay [3] and in assay [5] was “inactive” each time. Moreover, the Activity in the assay with Rattus norvegicus [4] came out at 17.3%; with Rattus norvegicus [7] it was 13.2%; with Rattus norvegicus [8], 8.1%.
Take `COc1ccc(-c2cc(-c3ccccc3)nc3c2C(=O)CC(C)(C)C3)cc1`: the inhibition result in assay [1] and in assay [5] was “inactive” throughout. Besides, the inhibition in assay [2] is 31.1%; in assay [3], 22%; in assay [6] it was 9.1%. Moreover, the result with Rattus norvegicus [4] (Sprague-Dawley albino) was inactive.
`CN(C)C(=N)NC(=N)N` [METFORMIN]: the Activity is 13.5% in the assay with Rattus norvegicus [4], 20.2% with Rattus norvegicus [7] and 18% with Rattus norvegicus [8].
As to `CCOC(=O)C1(O)CC(c2ccccc2)C2=C(CC(C)(C)CC2=O)O1` (stereo not given), the inhibition entry in assay [1], in assay [2], in assay [3] and in assay [5] was “inactive” in each case. Further, in the assay with Rattus norvegicus [4] (Sprague-Dawley albino), the outcome was inactive. The inhibition in assay [6] turned out to be 21.3%.
With `Cc1ccc(C2=CC(c3ccccc3)C3=C(CCCC3=O)N2)cc1` (stereo not given), the inhibition turned out to be 27.7% in assay [1], 18.8% in assay [3], 8.3% in assay [5] and 33.3% in assay [6]. For the same compound, the inhibition entry in assay [2] is “inactive”. Moreover, the Activity in the assay with Rattus norvegicus [4] amounted to 13.4%.
Regarding `CCOC(=O)C1(O)CC(c2ccc(Cl)cc2)C2=C(CC(C)(C)CC2=O)O1` (stereo not given), the inhibition entry in assay [1], in assay [3] and in assay [5] was “inactive” throughout. Also, the inhibition in assay [2] is 7.6%; in assay [6], 16.5%. Also, the outcome in the assay on Rattus norvegicus [4] (Sprague-Dawley albino) was inactive.
For the compound `O=C1CCCC2=C1C(c1ccccc1)C=C(c1ccccc1)N2` (stereo not given), the inhibition result in assay [1], in assay [3] and in assay [5] was “inactive” throughout. For the same compound, the inhibition in assay [2] came out at 21.8%; in assay [6], 51.2%. Also, the figures for the Activity in the assay with Rattus norvegicus [4], in the assay with Rattus norvegicus [7] and in the assay on Rattus norvegicus [8] were 19.7%, 13.8% and 15.1%, respectively.
For `COc1ccc(C2=CC(c3ccccc3)C3=C(CC(C)(C)CC3=O)N2)cc1` (stereo not given), the inhibition turned out to be 8.34% in assay [1], 18.4% in assay [2], 22.4% in assay [5] and 53.4% in assay [6]. In assay [3], the inhibition result was “inactive”. Further, the Activity in the assay with Rattus norvegicus [4] worked out at 17.3%; in the assay with Rattus norvegicus [7], 11.7%; with Rattus norvegicus [8], 11.9%.
With `CCOC(=O)C1(O)CC(c2ccc(Br)cc2)C2=C(CC(C)(C)CC2=O)O1` (stereo not given), the inhibition result in assay [1], in assay [3] and in assay [5] was “inactive” in each case. In addition, the inhibition came out at 12.3% in assay [2] and 4.7% in assay [6]. In the assay with Rattus norvegicus [4] (Sprague-Dawley albino), the outcome was inactive.
Compound SODIUM ORTHOVANAD had an inhibition in assay [3] of 57.8%.
For `CCOC(=O)C1=CC(c2ccc(Cl)cc2)C2=C(CC(C)(C)CC2=O)N1` (stereo not given), the inhibition in assay [1] was determined as 11.3%; in assay [2], 56.7%; in assay [3], 12.5%; in assay [6], 53.8%. Also, the Activity with Rattus norvegicus [4] was 11.4%. For the same compound, the inhibition result in assay [5] was “inactive”.
For `CC1(C)CC(=O)C2=C(C1)NC(C(=O)O)=CC2c1ccc(F)cc1` (stereo not given), the inhibition was 16.8% in assay [1], 46.6% in assay [2], 1.4% in assay [5] and 27% in assay [6]. The inhibition result in assay [3] was “inactive”. Also, the values for the Activity in the assay on Rattus norvegicus [4], in the assay with Rattus norvegicus [7] and in the assay on Rattus norvegicus [8] were 38.7%, 23.6% and 27.8%, respectively.
In the case of `CC1(C)CC(=O)c2c(-c3ccc(F)cc3)cc(-c3ccccc3)nc2C1`, the inhibition in assay [1] came to 11.1%; in assay [2], 20.3%; in assay [3], 13.1%; in assay [6], 7.9%. Besides, in the assay with Rattus norvegicus [4] (Sprague-Dawley albino), the result was inactive. The inhibition entry in assay [5] was “inactive”.
